Compounds with a hit are over-represented: about 1.9% of the library has one in this group of screens.
Arr AP2 block: human beta-arrestin and AP2 interaction inhibition; hit rate 0.31% among 340,000; FITC-arrestin peptide / GST-AP2 beads, flow cytometry; AP2 beta2 appendage carries R879A mutation; inhibition, % at 10 µM;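 active = inhibition above a set limit, near 3 SD of compounds lacking own fluorescence, cut at about 54% in these data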
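System: GST-AP2 R879A glutathione beads. Medium: PBS with 0.05% Tween 20 and 0.1% BSA. Also added: FITC-arrestin peptide, 50 nM. Incubation: 12 min plus 1 h, RT. Measured by: high-throughput flow cytometry of beads, ex 488, em 535 nm. Evaluation: percent drop in bead-associated FITC signal.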
proCasp3 act: activators of human procaspase-3; P42574; recombinant procaspase-3 D3A, Ac-DEVD-pNA absorbance 405 nm; activation, % at 8.5 µM; hit rate 0.11% among 330,000;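 active = activation above the mean of all tested compounds plus 3 SD, cut at about 21% in these data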
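material = Procaspase-3 D3A mutant | probe or stimulus = Ac-DEVD-pNA | compound = single dose, 8.5 µM nominal compound, 0.8% DMSO | timing = 1 h preincubation, 2 h reaction | measured by = 405 nm absorbance of p-nitroaniline, reads at 0 and 120 min | benchmarks = DMSO-only low control, 5 µM PC-3 D3A high control | repeats = singlicate, each compound tested once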
PLCb3 inh: PLC-beta3 (human) inhibition, primary screen; Purified PLC-beta3, fluorogenic substrate, fluorescence; inhibition, % at 12.2 µM; hit rate 0.18% among 370,000; in the data active = inhibition above about 11%
Target sequence (Q01970 whole entry, looked up): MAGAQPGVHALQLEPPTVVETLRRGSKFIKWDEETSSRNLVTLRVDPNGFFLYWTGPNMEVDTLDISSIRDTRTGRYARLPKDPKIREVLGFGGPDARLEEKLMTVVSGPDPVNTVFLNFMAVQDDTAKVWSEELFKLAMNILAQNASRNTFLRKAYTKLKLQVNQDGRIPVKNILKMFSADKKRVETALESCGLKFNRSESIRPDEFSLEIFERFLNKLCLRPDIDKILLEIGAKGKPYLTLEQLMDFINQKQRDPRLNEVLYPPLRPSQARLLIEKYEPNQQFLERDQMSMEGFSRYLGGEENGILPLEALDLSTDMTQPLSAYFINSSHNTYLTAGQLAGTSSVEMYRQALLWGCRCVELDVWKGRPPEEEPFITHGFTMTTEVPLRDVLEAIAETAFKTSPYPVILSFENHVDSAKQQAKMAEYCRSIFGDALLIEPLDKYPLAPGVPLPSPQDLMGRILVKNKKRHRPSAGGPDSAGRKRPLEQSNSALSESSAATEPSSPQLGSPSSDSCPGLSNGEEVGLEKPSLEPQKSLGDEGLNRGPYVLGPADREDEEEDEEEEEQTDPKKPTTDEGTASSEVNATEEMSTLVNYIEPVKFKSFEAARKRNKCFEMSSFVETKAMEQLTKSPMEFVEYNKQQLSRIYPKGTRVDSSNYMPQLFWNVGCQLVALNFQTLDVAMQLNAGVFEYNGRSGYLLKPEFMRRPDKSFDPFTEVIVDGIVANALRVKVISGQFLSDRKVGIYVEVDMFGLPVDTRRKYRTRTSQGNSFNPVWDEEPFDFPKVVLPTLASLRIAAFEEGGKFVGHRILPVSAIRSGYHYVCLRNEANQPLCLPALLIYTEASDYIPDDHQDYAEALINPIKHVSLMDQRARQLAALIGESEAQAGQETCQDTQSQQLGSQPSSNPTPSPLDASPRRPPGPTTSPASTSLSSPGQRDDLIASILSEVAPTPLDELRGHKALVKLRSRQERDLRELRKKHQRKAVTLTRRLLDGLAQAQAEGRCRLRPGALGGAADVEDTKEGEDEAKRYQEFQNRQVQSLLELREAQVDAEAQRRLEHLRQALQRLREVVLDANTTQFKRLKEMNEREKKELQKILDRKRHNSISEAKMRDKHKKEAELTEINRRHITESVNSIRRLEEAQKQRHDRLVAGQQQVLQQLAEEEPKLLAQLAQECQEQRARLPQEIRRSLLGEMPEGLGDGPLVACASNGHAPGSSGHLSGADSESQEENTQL
proCasp7 act: counter-screen for procaspase-3 activators: activators of human procaspase-7; P55210; recombinant procaspase-7, Ac-DEVD-pNA absorbance 405 nm; D23A/D198A/D206A triple mutant, cannot self-cleave; scale: DMSO 0, 5 µM enzyme 100; activation, % at 8.5 µM; hit rate 0.093% among 330,000;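 active = percent activation above the screen-wide mean plus 3 SD, cut at about 25% in these data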
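Assay system: Uncleavable procaspase-7 mutant enzyme / Input: 2 µM procaspase-7 mutant as dispensed / Dosing: single nominal 8.5 µM compound dose, 0.8% DMSO final / Timing: 1 h enzyme–compound preincubation and 2 h substrate reaction, both 25 °C / Detection: p-Nitroaniline absorbance at 405 nm, read at 0 and 120 min / Replication: singlicate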
HGIII-sPLA2 inh: Blocks human group III sPLA2 activity. QFRET BODIPY PC-A2 liposome hydrolysis, fluorescence. hit rate 0.56% among 370,000. inhibition, % at 12.2 µM. Q9NZ20;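 active = inhibition above mean plus 3 SD of compounds lying within the high and low control bounds, cut at about 19% in these data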
PLC-gamma1 inh: PLC-gamma1 (human) inhibition, primary screen | purified PLC-gamma1, fluorogenic substrate, fluorescence | inhibition, % at 12.2 µM | AID 720700 | hit rate 0.84% among 370,000
PLCgamma1 ctr: counter-screen for PLC-beta3 inhibitors: inhibitors of human PLC-gamma1. purified PLC-gamma1, fluorogenic substrate, fluorescence. shares compounds with PLC-gamma1 inh. inhibition, % at 12.3 µM. AID 743258. hit rate 3.1% among 3,300
PLCb3 confirm: human PLC-beta3 inhibition, confirmation. inhibition, % at 12.3 µM. AID 743261. purified PLC-beta3, fluorogenic substrate fluorescence. hit rate 1% among 3,300. shares compounds with PLC-gamma1 inh; in the data active = inhibition above about 11%
A number is an active result; n = inactive; x = no result given; ! = not active in a repeat. Rule as the data show it, unless noted: active = inhibition above about 9.5%; inactive = the rest.

SMILES	Arr AP2 block	proCasp3 act	PLCb3 inh	proCasp7 act	HGIII-sPLA2 inh	PLC-gamma1 inh	PLCgamma1 ctr	PLCb3 confirm
Cc1nc(NCCOc2ccccc2)sc1C(=O)Nc1ccccc1	n	n	n	n	n	12	n	n
CCNC(=O)C1Cc2ccccc2CN1S(=O)(=O)c1ccc(F)cc1 (stereo not drawn)	n	n	n	n	n	n	x	x
CC1C(=O)Nc2ccccc2N1C(=O)c1cccc(C(F)(F)F)c1 (stereo not drawn)	n	n	n	n	n	13	n	n
CC(=O)c1cc(Cc2csc(C(C)=O)c2)cs1	n	n	n	n	n	n	x	x
O=C(C1CCCN(Cc2ccc(Br)cc2)C1)N1CCCCC1 (stereo not drawn)	n	n	n	n	n	13	n	n
O=C(Cc1ccccc1F)Nc1ccc2c(c1)CCC2	n	n	n	n	n	n	x	x
CCC(=O)N1CCc2cc(S(=O)(=O)CCC(=O)NCCc3ccc(S(N)(=O)=O)cc3)ccc21	n	n	n	n	n	10	n	n
CC(NCc1cccc(OCc2ccccc2)c1)C(O)c1ccccc1 (stereo not drawn)	n	n	n	n	n	n	x	x
Cc1ccccc1NC(=O)CN1CCN(c2nc(-c3ccccc3)cs2)CC1	x	x	n	x	n	n	x	x
Cc1cc(C)nc(N/N=C/c2ccccc2OCc2ccc([N+](=O)[O-])cc2)n1	n	n	n	n	n	13	n	n
COc1ccc(C2Nc3ccccc3C(=O)N2Cc2ccco2)cc1COc1c(C)cc(NC(C)=O)cc1C (stereo not drawn)	x	x	n	x	n	n	x	x
C=CCNC(=O)C(C(=O)OCC)C1CCCCC1 (stereo not drawn)	n	n	13.6	n	n	10.2	n	n
O=C(CNC(=O)OCc1ccccc1)NC1CCCCCCC1	n	n	n	n	n	10	n	n
COc1ccc(Nc2cc(C)nc3nc(C)nn23)cc1Cl	n	n	n	n	n	9.6	n	n
Nc1ccc(O)c([N+](=O)[O-])c1	n	n	n	n	n	21	19	n
O=C(c1cccc(F)c1F)N(Cc1ccccn1)CC1CCCO1 (stereo not drawn)	x	x	n	x	n	n	x	x
O=C1CCCC(O)=C1N=Nc1c(Cl)cc(Cl)cc1Cl	n	n	n	n	n	10	n	n
CCn1c(Cc2cccs2)nnc1SCC(=O)c1ccc(Cl)cc1	x	x	n	x	n	n	x	x
COc1cccc(Oc2ccc(S(=O)(=O)N3CCCC3)cc2[N+](=O)[O-])c1	n	n	n	n	n	9.6	n	n
Cc1ccc(S(=O)(=O)/N=C(/NC(=S)Nc2ccccc2)c2ccccc2)cc1	n	n	n	n	n	n	x	x
Cc1cccc(-n2cc(CN(C)Cc3nccn3C)c(-c3cccc(F)c3)n2)c1	n	n	n	n	n	11.1	n	n
O=C(O)c1cccc(NC(=O)c2cc(NC(=O)c3ccccc3)cc(NC(=O)c3ccccc3)c2)c1	n	n	n	n	n	n	x	x
Cc1ccc(/C=C/C(=O)NCc2cccs2)cc1	n	n	13	n	n	n	n	n
O=[N+]([O-])c1cc(Br)c2c(c1)CCN2	x	x	13	x	n	n	n	n
CCN(CC)c1ccc(/C=N/NC(=O)c2ccco2)c(O)c1	n	n	n	n	n	n	x	x
Cc1cccc(C)c1N(CC(=O)NC1CCCCC1)C(=O)c1csnn1	n	n	n	n	n	16	n	n
COc1ccc(NC(=O)COC(=O)c2cc(Cl)ccc2O)cc1S(=O)(=O)N1CCCCC1	n	n	n	n	n	n	x	x
CCOc1cc(Br)cc(C(c2c(C(=O)O)[nH]c3ccccc23)c2c(C(=O)O)[nH]c3ccccc23)c1O	n	n	n	n	n	28	48	n

Bioassay records (PubChem BioAssay)
